HIV Env fusion = inhibitors of HIV-1 Env-driven cell-cell fusion, primary screen, HeLa-JRFL effector, CEM21 target cells, luciferase; inhibition, % at 12.3 µM; 1.1% of 360,000 active; AID 651610, 2012;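 active = mean replicate inhibition score of at least 50 and every replicate individually at or above 50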;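 also: 0% = plate neutral controls and 100% = maraviroc near 300 nM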
PGC1a acetyl inh = inhibitors of PGC1a acetylation signal, primary screen, cell-based, U2OS, AlphaScreen, inhibitor mode; AlphaScreen anti-acetyl-lysine; with virally co-expressed GCN5 acetyltransferase; inhibition, % at 15.6 µM; 0.17% of 350,000 active;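 active = every replicate shows inhibition of at least 40%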;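 also: 0% = neutral control wells and 100% = positive control wells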
Ecoli rRNA inh = reduced GFP signal of wild-type E. coli, primary screen, bacterial rRNA inhibitor project, GFP/RFP fluorescence, OD600, single point. E. coli WT GFP vs humanized-ribosome RFP mutants, 24 h; active compounds read low; DMSO median 0, no signal -100. GFP signal change (wild-type ribosome), % (concentration not given with the values). 1.6% of 350,000 active;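 active = significant combined selectivity score with lowered wild-type GFP, culture density cut under 30%, mutant RFP and density less affected; inactive = any of these conditions unmet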
FGF22 binding = binders of human FGF22 protein, primary screen, FGF22 synaptogenesis inhibitor project, biophysical, thermal shift, single point; recombinant FGF22 thermal shift, SYPRO orange fluorescence; percent of sucrose octasulfate shift, DMSO zero; activity (Tm shift, normalised), % at 9.99 µM; 1.5% of 340,000 active;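 active = mean Tm shift, scaled 0 neutral to 100 positive control, at about 1.3% or above, every replicate too, limit read from the data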
Target sequence (Q9HCT0 whole entry, looked up): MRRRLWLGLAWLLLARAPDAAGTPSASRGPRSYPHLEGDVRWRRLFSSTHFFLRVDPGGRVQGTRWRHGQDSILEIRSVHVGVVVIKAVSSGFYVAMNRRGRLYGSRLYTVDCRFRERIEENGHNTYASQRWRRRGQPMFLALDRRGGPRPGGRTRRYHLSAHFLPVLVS
Cneo AK release = Cryptococcus neoformans cell lysis inducers, primary screen, AK release luminescence, single concentration. C. neoformans lysis, adenylate kinase release luminescence, 4 h; normalised: neutral wells 0, clomiphene wells 100. lysis activity, % at 15 µM. 0.2% of 360,000 active. AID 651654, 2012;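 active = mean lysis activity across replicates of at least 80%, whatever share of replicates individually reach that level; inactive = mean lysis activity below 80%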
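Assay system: C. neoformans cells. Amount: yeast cell density of 5 × 10^6 cells/mL. Technique: AK luminescence. Buffer or medium: YPD. Times: static 4 h at 37 °C with compound, 1 h detection. Dosing: single-point compound dose. Read-out: lysis from increased AK signal.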
ERAP1 inh = human ERAP1 aminopeptidase inhibitors, primary screen, biochemical, single point, plate reader; Endoplasmic reticulum aminopeptidase 1 (Homo sapiens), Q9NZ08; recombinant ERAP1, Leu-AMC fluorescence, 60 min; inhibition, % at 10.7 µM; 0.15% of 340,000 active; AID 652197, 2013;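 active = mean replicate inhibition of at least 30%, or all replicates individually reaching that 30% level; inactive = mean below 30% and not every replicate reaching it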;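 also: 0% = neutral control wells and 100% = L-leucinethiol positive control wells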
Active calls of the source: *; . = no result shown; [ ] = remark or other dose. An excerpt weighted towards active compounds, which were near 3.5% of everything screened.

SMILES | HIV Env fusion | PGC1a acetyl inh | Ecoli rRNA inh | FGF22 binding | Cneo AK release | ERAP1 inh
Cc1ccc(Cn2nnc3c(=O)n(CC(=O)OCc4ccccc4)cnc32)cc1 | . | 3 | -1 | 0 | -19 | -4
CCCc1cc(C(=O)N2CCC(N3CCC(C(=O)NC(C)C)CC3)CC2)n(C)n1 | -2 | -2 | 9 | 44* | -2 | -5
Cn1c(-c2ccccc2)c(C#Cc2ccc(N)cc2)c2ccccc21 | 70* | -30 | 3 | 0 | 2 | 1
CCOc1ccc(OCC)c(S(=O)(=O)N2CCOCC2)c1 | 0 | -6 | 2 | 0 | 0 | -1
O=C(C[C@@H]1CC[C@@H]2[C@H](COC[C@@H](O)CN2Cc2cccc(C(F)(F)F)c2)O1)NCCc1ccccc1 | . | -13 | -28 | 0 | -2 | -4
NC(=O)c1ccsc1NC(=O)c1ccc2c(c1)CCCC2 | -335 | -9 | -10 | 0 | -8 | 4
C[C@@H]1CN([C@H](C)CO)C(=O)c2cccc(NS(=O)(=O)c3ccc(F)cc3)c2O[C@@H]1CN(C)S(=O)(=O)c1cn(C)cn1 | -7[16.7 µM] | 0 | 5 | . | 0 | 0
CC(=O)NC1C(=O)N=C(SCC(=O)Nc2ccc(C(F)(F)F)cc2Cl)NC1=O (stereo unspecified) | -22 | . | 11 | 44* | . | -1
Cn1c(SCC(=O)N2CCN(S(=O)(=O)c3ccccc3)CC2)nc2ccccc21 | . | 0 | -1 | 0 | . | -1
COc1cccc(NC(=O)N(C)C[C@H]2Oc3cc(C#Cc4ccccc4)ccc3S(=O)(=O)N([C@@H](C)CO)C[C@H]2C)c1 | -80[16.7 µM] | 5 | -1 | 1.4* | -1 | .
CCOC(=O)n1c(=O)n(Cc2cccc(C)c2)c2ccccc21 | -19 | -3 | -33 | 0 | . | 2
O=CNc1cc(-c2ccccc2Oc2ccccc2)cn2c(-c3ccc(F)cc3)cnc12 | -45 | -13 | -5 | 0 | 1 | 0
Cc1cc(-c2nc3cccnc3s2)ccc1NS(=O)(=O)c1ccc2c(c1)OCCO2 | -10 | . | 4 | 0 | 4 | -4
COc1ccc(NC(=O)N/C=C/c2ccco2)cc1 | 17 | 18 | 6 | 43* | -16 | -2
COc1ccc(CC(=O)Nc2ccc(N3CCCC3)c(C)c2)cc1 | -2 | -31 | 2 | 0 | -3 | -2
COC(=O)c1ccc(N2C(c3cc(OC)cc(OC)c3)=Cc3ccc(-c4cnc(OC)nc4)cc3C2CC(=O)C2CC2)cc1 (stereo unspecified) | -54 | . | 4 | 0 | . | -1
CCOc1ccc(N(C)c2ccc(/C=C3/SC(=S)NC3=O)cc2)cc1 | 7 | . | 10 | 0 | -2 | 4
CCOC(=O)c1oc2nc3c(cc2c1N)CCCC3 | -63 | -1 | -5 | 0 | 3 | 2
CN1CCN(C(=O)c2ccc(F)c(F)c2)CC1 | 12 | . | 8 | 0 | 0 | -1
N#CCCn1cc(/C=N/O)c(-c2cccc([N+](=O)[O-])c2)n1 | 8 | 3 | 15 | 0 | . | -2
Cc1ccc(C)c(N(CC(=O)NC2CCCC2)C(=O)c2oc(C(C)(C)C)cc2C)c1 | . | -2 | -16* | 0 | 1 | -3
C[C@@H]1CN([C@H](C)CO)C(=O)Cc2cc(NC(=O)C3CCCCC3)ccc2O[C@H]1CN(C)S(C)(=O)=O | 18[16.7 µM] | 0 | 1 | 0 | -5 | 3
CCc1cc(CNC(=O)CCc2nnc(CCCc3ccccc3)o2)on1 | -31 | -11 | 9 | 0 | 0 | -5
COc1ccc(N=C2NC(=O)/C(=C\C=C\c3ccccc3)S2)cc1 | -16 | 7 | . | 44* | -3 | 9
CCSc1nnc(NC(=O)CSC2=NCCS2)s1 | -8 | 94* | 5 | 0 | . | -1
SMILES | HIV Env fusion | PGC1a acetyl inh | Ecoli rRNA inh | FGF22 binding | Cneo AK release | ERAP1 inh
Cc1c(NC(=O)COc2cccc(Cl)c2Cl)c(=O)n(-c2ccccc2)n1C | 2 | . | 1 | 43* | . | 1
COCCSc1nc2c(c(=O)[nH]c(=O)n2C)n1Cc1cccc(C)c1 | 8 | 8 | 3 | 0 | -1 | 2
O=C(NNC(=O)c1cc(-c2cccnc2)nc2ccccc12)Nc1ccc(Cl)cc1 | 20 | 7 | -29* | 0 | . | -1
Cc1ccc(CNC(=O)c2ccc(CS(=O)(=O)c3ccccc3)o2)cc1 | 4 | 44* | 0 | 0 | 1 | -4
Cc1nc2sc(C(c3ccco3)N3CCN(c4cccc(Cl)c4)CC3)c(O)n2n1 (stereo unspecified) | -37 | -5 | -39* | . | 1 | -1
Nc1ccccc1SCc1ccccc1 | -10 | 5 | 1 | 43* | 0 | -1
COCCNC(=S)N(CCc1c(C)[nH]c2ccc(F)cc12)Cc1cccs1 | 15 | . | -47 | 0 | . | -1
CCC(=O)NC(=S)Nc1ccc(NC(=O)c2ccccc2[N+](=O)[O-])cc1 | 6 | -5 | -22* | 0 | 9 | -2
CC(C)C(OC(=O)c1ccccc1)c1nccc2ccccc12 (stereo unspecified) | -36 | . | -28* | 0 | -1 | -3
CN1c2ccccc2Oc2nnc(N3CCN(Cc4ccccc4)CC3)cc21 | -36 | . | -18 | 43* | -1 | -6
O=C(C[C@H]1CC[C@@H](NC(=O)c2ccccc2)[C@H](CO)O1)NCc1ccc(Oc2ccccc2)cc1 | 66*[16.7 µM] | 37 | -7 | 0 | 0 | -5
COC(=O)c1sc(-c2ccc(Cl)cc2)cc1N | -42 | 3 | -1 | . | 9 | .
COc1ccc2cc(CN(CC3CCCO3)S(=O)(=O)c3ccccc3Cl)c(=O)[nH]c2c1 (stereo unspecified) | . | 3 | -36* | . | -1 | -2
CN1C(=O)c2cc(NC(=O)c3cscn3)ccc2OC[C@H]2O[C@@H](CC(=O)N3CCCCC3)CC[C@@H]21 | -8[16.7 µM] | -1 | 2 | 0 | -1 | -2
CCOC(=O)c1c(C)[nH]c(C(=O)C(C)OC(=O)c2cnc(C)cn2)c1C (stereo unspecified) | . | 7 | -26* | 0 | 0 | 1
Cn1cccc1C(=O)NC(=O)COC(=O)CNS(=O)(=O)c1ccc(Br)cc1 | . | . | . | . | -1 | .
CO[C@@H]1CN(C)C(=O)c2ccc(NC(=O)C3CC3)cc2OC[C@@H](C)N(Cc2ccc(F)cc2)C[C@H]1C | . | . | -4 | 1 | -1 | 5
COc1cc2oc(=O)cc(-c3ccc(-c4ccc(CO)cc4)cc3)c2c(OC)c1OC | 118* | 25 | 1 | 0 | 1 | .
COc1ccc2cc(CN(Cc3cccnc3)Cc3nnnn3Cc3ccccc3)c(=O)[nH]c2c1 | . | . | -28* | 0 | . | -3
